Measured values reported in the EternaBench riboswitch data.

Tested on: MS2 coat protein
Test: apparent Kd, MS2 coat protein; higher = weaker binding; RNA-MaP array; FMN 200 µM where present
Outline: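 Stalled E. coli RNA polymerase produced the designs on Illumina sequencing-chip clusters. SNAP-549-labelled MS2 coat protein was added from 0.7 or 1.5 nM, doubling to 3 µM, without and then with constant ligand, in 100 mM Tris-HCl pH 7.5, 80 mM KCl, 4 mM MgCl2, BSA, DTT, yeast tRNA and Tween-20. The apparent Kd is the median of filtered per-cluster fits of green signal normalised to red-channel RNA signal and control-cluster median Fmax.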

[1] = designed as: OFF switch for flavin mononucleotide, no ligand
[2] = ligand present: flavin mononucleotide, designed as: OFF switch for flavin mononucleotide
[3] = designed as: ON switch for flavin mononucleotide, no ligand
[4] = ligand present: flavin mononucleotide, designed as: ON switch for flavin mononucleotide

## CUAUUCCGAGGAUAUACAUGAGGAUCACCCAUGUCGGGCCUCUGCGUUUAGCGCGUAAGUAGAAGGUGGGUUUC
[1]
  apparent Kd: 31 nM
[2]
  apparent Kd: 32.9 nM

## AAUGGGUGUGUGAGGAUAUACGAUGGCAGUUGCCAGUAGAAGGUACAUGAGGAUCACCCAUGUGUCCAAAAGUG
[1]
  apparent Kd: 13.2 nM
[2]
  apparent Kd: 16 nM

## AAUAUAGAGCUGGAAAUAAAACUCACAUGAGGAUCACCCAUGUAGGAUAUCAGCACGAUAAGUGCUGAGAAGGACAUCCAGCUC
[1]
  apparent Kd: 15.2 nM
[2]
  apparent Kd: 15.2 nM

## AUAAGCUCGUCAGGAUAUACGUCACUGUUUCGGCAGUGAGGUAUGAUCACAUGAGGAUCACCCAUGUAGAAGGGACGAGCUUAU
[1]
  apparent Kd: 5.24 nM
[2]
  apparent Kd: 8.29 nM

## UGACUCGGAGGAUAUACAUGAGGAUCACCCAUGUUUGCCGGCCGCCGAGUAACCUGGUGUAGAAGGUCGAGUGU
[1]
  apparent Kd: 20.4 nM
[2]
  apparent Kd: 18.9 nM

## CUUAUGUGAGGAUAUCAGUAGUAAUACAAUAGUAUUACUACUGAGAAGGCACAUGAGGAUCACCCAUGUUCUUC
[1]
  apparent Kd: 134 nM
[2]
  apparent Kd: 36.9 nM

## GCAUCCAAAGUGAGGAUAUACCUCUGGAUACAGAGGUAGAAGGCACAUGAGGAUCACCCAUGUUCCUAGGAUGC
[1]
  apparent Kd: 15.3 nM
[2]
  apparent Kd: 74.2 nM

## GGUCGUCACAUGAACAUGAGGAUCACCCAUGUAAAUUCUCAUGAGGAUAUGGAUCCUAAUUGGAUCCAGAAGGCGUGGACGACC
[3]
  apparent Kd: 953 nM
[4]
  apparent Kd: 457 nM

## GGGUACAUCGGAGGAUAUCAUGUAAAUACAUGAGGAUCACCCAUGUCGAUGGAGACAUCGGAGAUUGAGAAGGCCGAGGUACCG
[3]
  apparent Kd: 191 nM
[4]
  apparent Kd: 9.91 nM

## CUAGCCCAGCCCGCCUAGUUCGGGAGAAGGAGGAGACAUGAGGAUCACCCAUGUGGCCUUAUCUCCUAGGAUAUCCCGGCGGGA
[1]
  apparent Kd: 5.56 nM
[2]
  apparent Kd: 21.6 nM

## UCGGUGACAGGAUAUACAUGAGGAUCACCCAUGUUAAGAAGAGAAAGGGCAGGAAGAGGUAGAAGGGUCGCUGU
[1]
  apparent Kd: 51.7 nM
[2]
  apparent Kd: 69 nM

## AGUUAAUAUCGAGGAUAUGUCUAGACACAUGAGGAUCACCCAUGUAUGUGUAUAGAAGGCGAUAUUAACAGCAUGUUACAUGCG
[3]
  apparent Kd: 39 nM
[4]
  apparent Kd: 16.1 nM

## ACAUGAGGAUCACCCAUGUAGAGUGGAGAAGGUAGAUACUUGUGACUCUCCCAUGUACAUAGGACUGAGGAUAUUCUAAUAAUU
[3]
  apparent Kd: 65.7 nM
[4]
  apparent Kd: 47.5 nM

## UGCGUGGUCACAGGAUAUGCAGGAUGAACUUUAGCAGAAGGGUGAUCAAUCAGCUCAAAACCACAUGAGGAUCACCCAUGUCUA
[3]
  apparent Kd: 31.9 nM
[4]
  apparent Kd: 92.9 nM

## GAGUGGAAGGCCGCUACAUGAGGAUCACCCAUGUGCUAAGCACAGGAUAUCGCGCUGGCCCGGCGCGAGAAGGGUGACGGCCUG
[3]
  apparent Kd: 674 nM
[4]
  apparent Kd: 324 nM

## AAAGAGCAAGGAUAUACAUGAGGAUCACCCAUGUAGUACGUGAACCAGGUUUUCCUGAGUAGAAGGUGCAGACA
[1]
  apparent Kd: 36 nM
[2]
  apparent Kd: 34.3 nM

## CGUCCUCUAGUUAGGAUAUUGUCUCGGAUACGAAACAAGAAGGGACAUGAGGAUCACCCAUGUAAUGAGGACGA
[1]
  apparent Kd: 29.2 nM
[2]
  apparent Kd: 28.2 nM

## AAAACACAUGAGGAUCACCCAUGUGAGGAUAUGUCCAUGCUCGGCAAACCGGGCAUGGACAGAAGGCACAUAAA
[1]
  apparent Kd: 45 nM
[2]
  apparent Kd: 46.7 nM

## AGCAUGCUAGGAUAUACGAAACAUUAGGGUUCUUUGUAUGAACAUGAGGAUCACCCAUGUAGAAGGAGCGUGCA
[1]
  apparent Kd: 109 nM
[2]
  apparent Kd: 170 nM

## AAAUUGCUAGAGGAUAUCGGAUAGGAUCUAUCGCGAGAAGGUUGGACAUGAGGAUCACCCAUGUUCUGUUGGGA
[1]
  apparent Kd: 24.4 nM
[2]
  apparent Kd: 26.1 nM

## UCGUACAUUCGAGGAUAUCGGUGAUAUAUAUUACGAGAAGGCGAUUGUUUGUUUUACGCCUUAGACAUGAGGAUCACCCAUGUA
[3]
  apparent Kd: 77.7 nM
[4]
  apparent Kd: 55.2 nM

## UAAUUUAACAAGAAGGCUAACAUGAGGAUCACCCAUGUUGUACAUGGAUAUAGAGGAUAUUGCUAAUAAUUAUUUAUCAUAAUU
[1]
  apparent Kd: 24.2 nM
[2]
  apparent Kd: 19.2 nM

## AACUGACAUGAGGAUCACCCAUGUCAGGAUAUGCUUCAUAAAAUAAAAAUAAAAUGAUGCAGAAGGGACAUGGA
[1]
  apparent Kd: 27.1 nM
[2]
  apparent Kd: 39.6 nM

## UAAAGUGUGGAGGAUAUGGACCGCGCUAGUGGUCCAGAAGGUCAAACAUGAGGAUCACCCAUGUCCCGUGAUUA
[1]
  apparent Kd: 54.5 nM
[2]
  apparent Kd: 67.7 nM

## UGGUUGUGAGGAUAUACGUUUUUUAACUUUUGUUUUAUAUUGUAGAAGGCACAUGAGGAUCACCCAUGUUACGU
[1]
  apparent Kd: 22.9 nM
[2]
  apparent Kd: 30.8 nM

## GCGUCAGAAUUAAUUGUGACAGACAGAAGGCAAUAGUAUGUGACCGACAUGAGGAUCACCCAUGUUGAGGAUAUGUAUUGACAC
[1]
  apparent Kd: 5.68 nM
[2]
  apparent Kd: 7.08 nM

## UUCACGUAUAUAGGAUAUGCGGGCAAAUAACGCGCAGAAGGAUAUACAUGAGGAUCACCCAUGUAUUGAGACCUCAUACGCCGC
[1]
  apparent Kd: 7.47 nM
[2]
  apparent Kd: 9.38 nM

## UGUUGUAUUACAGGAUAUCUAUUAUUUUUACUUAGAGAAGGGUAUUCACAUGAGGAUCACCCAUGUAUAUACGAGGAAGUUGUG
[3]
  apparent Kd: 54.2 nM
[4]
  apparent Kd: 56 nM

## CAAAAGUAUAACAAUUUCAAGGCACAGGAUAUGAGUGUGCACAUGAGGAUCACCCAUGUUAUAACUUAGAAGGGUGACCAUUGC
[3]
  apparent Kd: 427 nM
[4]
  apparent Kd: 368 nM

## AUCUUGAGAGGAUAUACAUGAGGAUCACCCAUGUUUCUAACACCAUGCGGUCAUUUGCGUAGAAGGCUCGUCCG
[1]
  apparent Kd: 19.9 nM
[2]
  apparent Kd: 34.1 nM

## GGACGUCACAUUAACAUGAGGAUCACCCAUGUCAAAAGACAUGAGGAUAUGGAUCCGAAAAGGAUCCAGAAGGCAUGGACGUCC
[3]
  apparent Kd: 555 nM
[4]
  apparent Kd: 36.6 nM

## ACUUAUAGAGGAUAUACAGUAUAUUACAUGAGGAUCACCCAUGUUCUUCAAUGUAUAUAUGUAGAAGGCUAAGGAA
[1]
  apparent Kd: 206 nM
[2]
  apparent Kd: 541 nM

## GGUUGUCAUCGUCGUCCUUUCGGUACAUGAGGAUCACCCAUGUAGGAUAUGCUGCAUUCGAUGUGGCAGAAGGGCGUGUGUGUU
[1]
  apparent Kd: 16.7 nM
[2]
  apparent Kd: 18.4 nM

## AGUCCACAUGAGGAUCACCCAUGUCUGGAGAAGACAGGAUAUAAGGAAAAAAAAAAAAACUUAGAAGGGUCAAAAA
[3]
  apparent Kd: 128 nM
[4]
  apparent Kd: 69.7 nM

## GCGGUACAUGAGGAUCACCCAUGUCAGGAUAUCCGCUGUUUGUCGUUUGGCGGGCGGUGGAGAAGGGACCUCGC
[1]
  apparent Kd: 90 nM
[2]
  apparent Kd: 93 nM

## CUAAAUCAUGUAGGAUAUGCAUGGCGAAGCUACGCAGAAGGACAUGAGGAUCACCCAUGUCUCUCCGUCUGCAUACAGACGGAG
[1]
  apparent Kd: 20.1 nM
[2]
  apparent Kd: 123 nM

## CUUCAGUCAGGAUAUGUUAAUCUCGCCACUCCGCGAGCCGGACAGAAGGGACAUGAGGAUCACCCAUGUUAAAC
[1]
  apparent Kd: 29.5 nM
[2]
  apparent Kd: 21.9 nM

## GGACCGUCCAGAGUUGGCGGUCGGCAGGAUAUGACAUGAGGAUCACCCAUGUGAACUCCAUUGGGUCAGAAGGGCCACGACGAU
[1]
  apparent Kd: 25.2 nM
[2]
  apparent Kd: 94.7 nM

## AGGCGUAAGACAGGAUAUAGGCAGCGGGCUGGAAACGAAUACAAAGACAUGAGGAUCACCCAUGUCUAGAAGGGUCGUGGCGGG
[1]
  apparent Kd: 9.05 nM
[2]
  apparent Kd: 9.88 nM

## AGUGCUAUGUAGAAGGCAGAUCUGAUUCAGAUCUGAGGAUAUACAUGAGGAUCACCCAUGUUAUGCACCAGCACGAGAGUGCAU
[1]
  apparent Kd: 20 nM
[2]
  apparent Kd: 98 nM

## GCAAAGCCUGACAUGAGGAUCACCCAUGUUAGAUUGUUAUGUCAGGAUAUUGUCUAGACACUAGACAAGAAGGGAUGCUUUGCA
[3]
  apparent Kd: 386 nM
[4]
  apparent Kd: 38.4 nM

## AAUCUAUUUAUGGGAUUACAAUAUGAGGAUAUCAUUCAUCUAUACAUGAGGAUCACCCAUGUUACUGAGAAGGCAUAUAUAAUA
[3]
  apparent Kd: 14.1 nM
[4]
  apparent Kd: 9.85 nM

## AGCUACGUUUCGUAGCAGCUAGGUGAGGAUAUUCAAUUUUUCACAUGAGGAUCACCCAUGUAUGUGAAGAAGGCGCCUAGAAAC
[3]
  apparent Kd: 10.8 nM
[4]
  apparent Kd: 5.07 nM

## AAAAAAAAAAGAGAGGAUAUCCAAAAAAAAACAUGAGGAUCACCCAUGUAAAAAAAAAAAAAAUGGGAGAAGGCUCAAAAAAAAAA
[3]
  apparent Kd: 89.7 nM
[4]
  apparent Kd: 23.2 nM

## GAUUCACAUGAGGAUCACCCAUGUGAGGAUAUAGUGCAAGAGGUGGAUGCCCACCUCCCUAGAAGGCACACGGG
[1]
  apparent Kd: 28.6 nM
[2]
  apparent Kd: 24 nM

## CUUUUAUUGGUCCAUUUUUUCAACAUGAGGAUCACCCAUGUGCAGGAUAUCGUGAUUAUUAUCAACGAGAAGGGCAGAUUCACG
[1]
  apparent Kd: 29 nM
[2]
  apparent Kd: 73.6 nM

## GCCGCGUUUCGCGCCUACAUGAGGAUCACCCAUGUUUGUGGGCAGGAUAUCGUCCGCUCUGCGGGCGAGAAGGGCUGUUGUGGU
[3]
  apparent Kd: 57.7 nM
[4]
  apparent Kd: 50 nM

## GCCGGUUCCCUAGGAUAUGUACAUGAGGAUCACCCAUGUGCUUCUAGAGCCGGAGCAGGGCAUGUACAGAAGGAGGGUCGACCC
[1]
  apparent Kd: 6.47 nM
[2]
  apparent Kd: 7.39 nM

## UAAAUACAUGAGGAUCACCCAUGUGAGGAUAUCCGAUGAUUCGGAGAAAGGACCCGUUGGAGAAGGCAUAGGGC
[1]
  apparent Kd: 27.1 nM
[2]
  apparent Kd: 21 nM

## GGGCUUUGGGAGAAGGUACAUUAAAUUAGUUUAACAUGAGGAUCACCCAUGUAAGGAUAUCCCAUCUUGUAUUAUGGUACAGCC
[1]
  apparent Kd: 12.8 nM
[2]
  apparent Kd: 12.8 nM

## AGGUAGCAAGGAUAUACAACUUUGGGCACUGCCUCUUGGAGACAUGAGGAUCACCCAUGUAGAAGGUGCAGGCC
[1]
  apparent Kd: 13.2 nM
[2]
  apparent Kd: 33.9 nM

## UAUAUAUAGUAAGGAUAUGUAUUAAUCUUAUAAACAGAAGGUACUGACAUGAGGAUCACCCAUGUUUUAGUGUGGGCAUGUAGA
[1]
  apparent Kd: 78.1 nM
[2]
  apparent Kd: 103 nM

## UGUCGGAGCAGAGGAUAUUACAUGAGGAUCACCCAUGUAUGAGCCAAUAGCUGGAAACAGCAAUGUAAGAAGGCUGCUCCGACA
[1]
  apparent Kd: 19.1 nM
[2]
  apparent Kd: 206 nM

## CCAUCGAGUGUGAGGAUAUGCUGGUCCUUGGAUCAGCAGAAGGCACAUGAGGAUCACCCAUGUGGAUACGGUGG
[1]
  apparent Kd: 31 nM
[2]
  apparent Kd: 235 nM

## AAUUUACAUGAGGAUCACCCAUGUCAGGAUAUGGUUUUAUUUUUUUCUUUUCUUGAUUCCAGAAGGGACAGUUA
[1]
  apparent Kd: 114 nM
[2]
  apparent Kd: 63.9 nM
